Laboratory results published in ChEMBL document CHEMBL4177770, “Discovery of MK-6169, a Potent Pan-Genotype Hepatitis C Virus NS5A Inhibitor with Optimized Activity against Common Resistance-Associated Substitutions” (J Med Chem, 2018).
Changes are numbered by the printed parent chain.

How the values were obtained:
[1] = target: T1, Nonstructural protein 5A (Hepatitis C virus) (UniProt Q5L478); experiment: Inhibition of NS5A in HCV genotype 1a infected in HuH7 replicon cells assessed as decrease in viral replication after 3 days by RT-PCR method; type: cell-based; conditions: Hepatitis C virus subtype 1a
T1 sequence (whole entry): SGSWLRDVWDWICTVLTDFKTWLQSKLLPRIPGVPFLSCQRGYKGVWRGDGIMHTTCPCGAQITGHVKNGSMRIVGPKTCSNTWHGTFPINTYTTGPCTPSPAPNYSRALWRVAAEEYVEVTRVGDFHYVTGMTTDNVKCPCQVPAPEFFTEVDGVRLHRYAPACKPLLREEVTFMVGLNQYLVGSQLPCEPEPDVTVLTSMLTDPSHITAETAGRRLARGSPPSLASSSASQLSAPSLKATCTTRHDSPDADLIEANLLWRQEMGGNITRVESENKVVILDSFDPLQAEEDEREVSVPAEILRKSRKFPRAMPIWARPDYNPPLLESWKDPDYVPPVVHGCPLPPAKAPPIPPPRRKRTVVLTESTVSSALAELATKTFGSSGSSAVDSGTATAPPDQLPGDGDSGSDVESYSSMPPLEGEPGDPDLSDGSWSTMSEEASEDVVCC

[2] = Resistance ratio of EC90 for NS5A L31M mutant in HCV genotype 2b infected in HuH7 replicon cells to EC90 for NS5A in HCV genotype 1a infected in HuH7 replicon cells; type: cell-based
[3] = test system: T2, Nonstructural protein 5A (Hepatitis C virus), Q5L478 [Y93H]; experiment: Inhibition of NS5A Y93H mutant in HCV genotype 1a infected in HuH7 replicon cells assessed as decrease in viral replication after 3 days by RT-PCR method; type: cell-based; conditions: Hepatitis C virus subtype 1a
T2 sequence (whole entry): T1 sequence (whole entry) with Y93H

[4] = Resistance ratio of EC90 for NS5A in HCV genotype 3a infected in HuH7 replicon cells to EC90 for NS5A in HCV genotype 1a infected in HuH7 replicon cells; type: cell-based
[5] = Resistance ratio of EC90 for NS5A in HCV genotype 1b infected in HuH7 replicon cells to EC90 for NS5A in HCV genotype 1a infected in HuH7 replicon cells; type: cell-based
[6] = target: T1, Nonstructural protein 5A (Hepatitis C virus); experiment: Inhibition of NS5A in HCV genotype 4a infected in HuH7 replicon cells assessed as decrease in viral replication after 3 days by RT-PCR method; type: cell-based; conditions: Hepatitis C virus subtype 4a
[7] = test system: Hepatitis C virus subtype 1a; experiment: Resistance ratio of EC90 for NS5A Y93H mutant in HCV genotype 1a infected in HuH7 replicon cells to EC90 for NS5A in HCV genotype 1a infected in HuH7 replicon cells; type: cell-based
[8] = target: T1, Nonstructural protein 5A (Hepatitis C virus); experiment: Inhibition of NS5A in HCV genotype 3a infected in HuH7 replicon cells assessed as decrease in viral replication after 3 days by RT-PCR method; type: cell-based; conditions: Hepatitis C virus subtype 3a
[9] = target: T1, Nonstructural protein 5A (Hepatitis C virus); experiment: Inhibition of NS5A in HCV genotype 1b infected in HuH7 replicon cells assessed as decrease in viral replication after 3 days by RT-PCR method; type: cell-based; conditions: Hepatitis C virus subtype 1b
[10] = test system: Hepatitis C virus subtype 1a; experiment: Resistance ratio of EC90 for NS5A L31V mutant in HCV genotype 1a infected in HuH7 replicon cells to EC90 for NS5A in HCV genotype 1a infected in HuH7 replicon cells; type: cell-based
[11] = Resistance ratio of EC90 for NS5A in HCV genotype 4a infected in HuH7 replicon cells to EC90 for NS5A in HCV genotype 1a infected in HuH7 replicon cells; type: cell-based
[12] = target: T1, Nonstructural protein 5A (Hepatitis C virus); experiment: Inhibition of NS5A L31M mutant in HCV genotype 2b infected in HuH7 replicon cells assessed as decrease in viral replication after 3 days by RT-PCR method; type: cell-based; conditions: Hepatitis C virus subtype 2b
[13] = target: T1, Nonstructural protein 5A (Hepatitis C virus); experiment: Inhibition of NS5A L31V mutant in HCV genotype 1a infected in HuH7 replicon cells assessed as decrease in viral replication after 3 days by RT-PCR method; type: cell-based; conditions: Hepatitis C virus subtype 1a
[14] = Oral bioavailability in Wistar Han rat at 10 mg/kg by LC/MS method; type: ADME, organism-based; conditions: in vivo
Method in brief: (§1)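 Male Wistar Han rats, two per dosing group, dosed orally at 10 mg/kg in 10% TWEEN. Plasma was separated from collected blood by centrifugation and analysed by LC/MS.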

[15] = Clearance in Wistar Han rat at 2 mg/kg, iv by LC/MS method; type: ADME, organism-based; conditions: in vivo
Method in brief: (§2)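 Male Wistar Han rats, two per group, dosed IV at 2 mg/kg in 60% PEG200. Plasma was obtained by centrifuging the blood, and compound concentrations were measured by LC/MS.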

[16] = Cmax in Wistar Han rat at 10 mg/kg, po by LC/MS method; type: ADME, organism-based; parameters: dose 10 mg/kg, route oral; conditions: in vivo; method in brief: as §1
[17] = AUC in Wistar Han rat at 10 mg/kg, po by LC/MS method; type: ADME, organism-based; conditions: in vivo; method in brief: as §1
[18] = Half life in Wistar Han rat at 2 mg/kg, iv by LC/MS method; type: ADME, organism-based; conditions: in vivo; method in brief: as §2
[19] = Drug level in Wistar Han rat at 10 mg/kg, po measured at 24 hrs by LC/MS method; type: ADME, organism-based; conditions: in vivo, read-out: Drug uptake; method in brief: as §1

COC(=O)N[C@H](C(=O)N1CCC[C@H]1c1ncc(-c2cc(F)c3c(c2)O[C@@H](c2ccc(C(F)F)s2)n2c-3cc3cc(-c4cnc([C@@H]5CCCN5C(=O)[C@@H](NC(=O)OC)C5CCOCC5)[nH]4)ccc32)[nH]1)C(C)C
EC90 [1]: 4 pM
Ratio [2]: < 10
EC90 [3]: 15 pM
Ratio [4]: < 10
Ratio [5]: < 10
EC90 [6]: 4 pM
Ratio [7]: < 10
EC90 [8]: 10 pM
EC90 [9]: 6 pM
Ratio [10]: < 10
Ratio [11]: < 10
EC90 [12]: 16 pM
EC90 [13]: 5 pM

COC(=O)N[C@H](C(=O)N1CCC[C@H]1c1ncc(-c2cc(F)c3c(c2)O[C@@H](c2cc4c(s2)CCC4)n2c-3cc3cc(-c4cnc([C@@H]5CCCN5C(=O)[C@@H](NC(=O)OC)C5CCOCC5)[nH]4)ccc32)[nH]1)C(C)C
EC90 [1]: 5 pM
Ratio [2]: < 10
EC90 [3]: 39 pM
Ratio [4]: < 10
Ratio [5]: < 10
EC90 [6]: 4 pM
Ratio [7]: < 10
EC90 [8]: 22 pM
EC90 [9]: 5 pM
Ratio [10]: < 10
Ratio [11]: < 10
EC90 [12]: 64 pM
EC90 [13]: 13 pM

CCCc1ccc([C@@H]2Oc3cc(-c4cnc([C@@H]5CCCN5C(=O)[C@@H](NC(=O)OC)C(C)C)[nH]4)cc(F)c3-c3cc4cc(-c5cnc([C@@H]6CCCN6C(=O)[C@@H](NC(=O)OC)C6CCOCC6)[nH]5)ccc4n32)s1
EC90 [1]: 2 pM
Ratio [2]: < 10
EC90 [3]: 9 pM
Ratio [4]: < 10
Ratio [5]: < 10
EC90 [6]: 2 pM
Ratio [7]: < 10
EC90 [8]: 5 pM
EC90 [9]: 6 pM
Ratio [10]: < 10
Ratio [11]: < 10
EC90 [12]: 12 pM
EC90 [13]: 3 pM

COC(=O)N[C@H](C(=O)N1CCC[C@H]1c1ncc(-c2cc(F)c3c(c2)O[C@@H](c2cc4ccccc4s2)n2c-3cc3cc(-c4cnc([C@@H]5CCCN5C(=O)[C@@H](NC(=O)OC)C5CCOCC5)[nH]4)ccc32)[nH]1)C(C)C
EC90 [1]: 5 pM
EC90 [3]: 111 pM
EC90 [6]: 4 pM
Ratio [7]: 20
EC90 [8]: 11 pM
EC90 [9]: 3 pM
EC90 [12]: 57 pM
EC90 [13]: 8 pM

COC(=O)N[C@H](C(=O)N1CCC[C@H]1c1ncc(-c2cc(F)c3c(c2)O[C@@H](c2ccc4c(c2)CCCO4)n2c-3cc3cc(-c4cnc([C@@H]5CCCN5C(=O)[C@@H](NC(=O)OC)C5CCOCC5)[nH]4)ccc32)[nH]1)C(C)C
EC90 [1]: 5 pM
Ratio [2]: < 10
EC90 [3]: 356 pM
Ratio [4]: < 10
Ratio [5]: < 10
EC90 [6]: 6 pM
Ratio [7]: < 10
EC90 [8]: 9 pM
EC90 [9]: 3 pM
Ratio [10]: < 10
Ratio [11]: < 10
EC90 [12]: 1070 pM
EC90 [13]: 7 pM

COC(=O)N[C@H](C(=O)N1CCC[C@H]1c1ncc(-c2cc(F)c3c(c2)O[C@@H](c2ccc(C(F)(F)F)s2)n2c-3cc3cc(-c4cnc([C@@H]5CCCN5C(=O)[C@@H](NC(=O)OC)C5CCOCC5)[nH]4)ccc32)[nH]1)C(C)C
EC90 [1]: 3 pM
Ratio [2]: < 10
EC90 [3]: 23 pM
Ratio [4]: < 10
Ratio [5]: < 10
EC90 [6]: 3 pM
Ratio [7]: < 10
EC90 [8]: 6 pM
EC90 [9]: 5 pM
Ratio [10]: < 10
Ratio [11]: < 10
EC90 [12]: 10 pM
EC90 [13]: 5 pM

COC(=O)N[C@H](C(=O)N1CCC[C@H]1c1ncc(-c2cc(F)c3c(c2)O[C@@H](c2ccc4c(c2)OCCC4)n2c-3cc3cc(-c4cnc([C@@H]5CCCN5C(=O)[C@@H](NC(=O)OC)C5CCOCC5)[nH]4)ccc32)[nH]1)C(C)C
EC90 [1]: 4 pM
Ratio [2]: < 10
EC90 [3]: 35 pM
Ratio [4]: < 10
Ratio [5]: < 10
EC90 [6]: 7 pM
Ratio [7]: < 10
EC90 [8]: 8 pM
EC90 [9]: 6 pM
bioavailability [14]: 0.8%
Ratio [10]: < 10
clearance [15]: 0.66 L/h/kg
Ratio [11]: < 10
EC90 [12]: 19 pM
Cmax [16]: 0.032 µM
AUC [17]: 130 nM·h
half-life [18]: 3.2 h
EC90 [13]: 5 pM

COC(=O)N[C@H](C(=O)N1CCC[C@H]1c1ncc(-c2cc(F)c3c(c2)O[C@@H](c2ccc(C4CC4)s2)n2c-3cc3cc(-c4cnc([C@@H]5CCCN5C(=O)[C@@H](NC(=O)OC)C5CCOC6(CC6)C5)[nH]4)ccc32)[nH]1)C(C)C (some centres not stated)
EC90 [1]: 6 pM
EC90 [3]: 49 pM
EC90 [6]: 4 pM
concentration at 24 h [19]: 0.004 µM
EC90 [8]: 8 pM
EC90 [9]: 4 pM
bioavailability [14]: 1.9%
clearance [15]: 0.3 L/h/kg
EC90 [12]: 36 pM
Cmax [16]: 0.057 µM
AUC [17]: 580 nM·h
half-life [18]: 5.7 h
EC90 [13]: 7 pM

COC(=O)N[C@H](C(=O)N1CCC[C@H]1c1ncc(-c2cc(F)c3c(c2)O[C@@H](c2ccc4c(c2)OCCC4)n2c-3cc3cc(-c4cnc([C@@H]5CCCN5C(=O)[C@@H](NC(=O)OC)[C@@H]5CCOC(C)(C)C5)[nH]4)ccc32)[nH]1)C(C)C
EC90 [1]: 3 pM
EC90 [3]: 48 pM
EC90 [6]: 5 pM
concentration at 24 h [19]: 0.001 µM
EC90 [8]: 7 pM
EC90 [9]: 5 pM
bioavailability [14]: 1.2%
clearance [15]: 1.5 L/h/kg
EC90 [12]: 17 pM
Cmax [16]: 0.01 µM
AUC [17]: 80 nM·h
half-life [18]: 3.8 h
EC90 [13]: 4 pM
